Data reported in ChEMBL document CHEMBL1150802, “Ampicillin-resistant non-beta-lactamase-producing Haemophilus influenzae in Spain: recent emergence of clonal isolates with increased resistance to cefotaxime and cefixime” (2007).
In brackets after ≈: the same amount, converted by molar mass.

Tests used:
Assay type in all cases: functional
Haemophilus influenzae [1] = test: Antibacterial activity against Haemophilus influenzae group I isolates with ftsI gene mutation by broth microdilution method
Procedure, shortened: (§1)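 Clinical isolates were tested by broth microdilution in Haemophilus test medium following CLSI guidelines, with H. influenzae ATCC 49247 as the QC strain. β-Lactamase was detected by chromogenic nitrocefin test. ftsI was PCR-amplified and sequenced across nt 936–1640 (aa 327–540). Classes: BLNAS (no mechanism), BLNAR (ftsI substitutions), BLPAR (β-lactamase only), BLPACR (both). Agents tested were amoxicillin, amoxicillin-clavulanate (2:1), cefaclor, cefuroxime, cefotaxime and cefixime.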

Haemophilus influenzae [2] = test: Antibacterial activity against beta-lactamase producing amoxicillin-clavulanic acid-resistant Haemophilus influenzae isolate by broth microdilution method; procedure, shortened: as §1
Haemophilus influenzae [3] = test: Antibacterial activity against Haemophilus influenzae group III-like isolates with ftsI gene mutation by broth microdilution method; procedure, shortened: as §1
Haemophilus influenzae [4] = test: Antibacterial activity against beta-lactamase positive ampicillin resistant Haemophilus influenzae isolate by broth microdilution method; procedure, shortened: as §1
Haemophilus influenzae [5] = test: Antibacterial activity against beta-lactamase nonproducing ampicillin susceptible Haemophilus influenzae isolate by broth microdilution method; procedure, shortened: as §1
Haemophilus influenzae [6] = test: Antibacterial activity against Haemophilus influenzae group IIc isolates with ftsI gene mutation by broth microdilution method; procedure, shortened: as §1
Haemophilus influenzae [7] = test: Antibacterial activity against beta-lactamase nonproducing ampicillin susceptible Haemophilus influenzae isolate assessed as percent susceptible isolates by broth microdilution method
Procedure, shortened: (§2)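 Broth microdilution in Haemophilus test medium per CLSI guidelines on clinical isolates, with H. influenzae ATCC 49247 as quality-control strain; β-lactamase production detected by nitrocefin chromogenic cephalosporin test; isolates classed by β-lactamase status and ftsI (PBP 3) sequencing of amino acids 327 to 540. Agents tested: amoxicillin, amoxicillin-clavulanic acid (2:1), cefaclor, cefuroxime, cefotaxime, cefixime.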

Haemophilus influenzae [8] = test: Antibacterial activity against beta-lactamase positive ampicillin resistant Haemophilus influenzae isolate assessed as percent resistant isolates by broth microdilution method; procedure, shortened: as §1
Haemophilus influenzae [9] = test: Antibacterial activity against beta-lactamase producing amoxicillin-clavulanic acid-resistant Haemophilus influenzae isolate assessed as percent resistant isolates by broth microdilution method; procedure, shortened: as §1
Haemophilus influenzae [10] = test: Antibacterial activity against beta-lactamase nonproducing ampicillin resistant Haemophilus influenzae isolate assessed as percent susceptible isolates by broth microdilution method; procedure, shortened: as §1
Haemophilus influenzae [11] = test: Antibacterial activity against Haemophilus influenzae group IIb isolates with ftsI gene mutation by broth microdilution method; procedure, shortened: as §1
Haemophilus influenzae [12] = test: Antibacterial activity against Haemophilus influenzae group IId isolates with ftsI gene mutation by broth microdilution method; procedure, shortened: as §1
Haemophilus influenzae [13] = test: Antibacterial activity against beta-lactamase producing amoxicillin-clavulanic acid-resistant Haemophilus influenzae isolate assessed as percent susceptible isolates by broth microdilution method; procedure, shortened: as §2
Haemophilus influenzae [14] = test: Antibacterial activity against beta-lactamase nonproducing ampicillin resistant Haemophilus influenzae isolate by broth microdilution method; procedure, shortened: as §1
Haemophilus influenzae [15] = test: Antibacterial activity against Haemophilus influenzae group IIa isolates with ftsI gene mutation by broth microdilution method; procedure, shortened: as §1
Haemophilus influenzae [16] = test: Antibacterial activity against beta-lactamase nonproducing ampicillin resistant Haemophilus influenzae isolate assessed as percent resistant isolates by broth microdilution method; procedure, shortened: as §1
Haemophilus influenzae [17] = test: Antibacterial activity against beta-lactamase nonproducing ampicillin susceptible Haemophilus influenzae isolate assessed as percent resistant isolates by broth microdilution method; procedure, shortened: as §1
Haemophilus influenzae [18] = test: Antibacterial activity against beta-lactamase nonproducing ampicillin resistant Haemophilus influenzae group IIc isolates with acrR aminoacid substitution mutation by broth microdilution method
Haemophilus influenzae [19] = test: Antibacterial activity against beta-lactamase nonproducing ampicillin resistant Haemophilus influenzae group IIc isolates with acrR mutation by broth microdilution method
Haemophilus influenzae [20] = test: (§3) Antibacterial activity against beta-lactamase nonproducing ampicillin resistant Haemophilus influenzae group IIa isolates with acrR aminoacid substitution mutation by broth microdilution method
Haemophilus influenzae [21] = test: Antibacterial activity against beta-lactamase nonproducing ampicillin resistant Haemophilus influenzae group I isolates with acrR ATT deletion behind nucleotide 170 by broth microdilution method
Haemophilus influenzae [22] = test: Antibacterial activity against beta-lactamase nonproducing ampicillin resistant Haemophilus influenzae group IIc isolates with acrR baseC insertion mutation by broth microdilution method
Haemophilus influenzae [23] = test: Antibacterial activity against beta-lactamase nonproducing ampicillin resistant Haemophilus influenzae group IIc isolates with acrR TTA>TGA mutation at 425 position by broth microdilution method
Haemophilus influenzae [24] = test: Antibacterial activity against beta-lactamase nonproducing ampicillin resistant Haemophilus influenzae group IIc isolates with acrR TTA>TGA mutation at 521 position by broth microdilution method
Haemophilus influenzae [25] = test: Antibacterial activity against beta-lactamase nonproducing ampicillin resistant Haemophilus influenzae group IIc isolates with acrR base C insertion behind nucleotide 496 by broth microdilution method
Haemophilus influenzae [26] = test: Antibacterial activity against beta-lactamase nonproducing ampicillin resistant Haemophilus influenzae group IIb isolates with acrR mutation by broth microdilution method
Haemophilus influenzae [27] = test: as §3; remark: listed apart in the source
Haemophilus influenzae [28] = test: Antibacterial activity against beta-lactamase nonproducing ampicillin resistant Haemophilus influenzae group IIc isolates with acrR base A insertion behind nucleotide 361 by broth microdilution method
Haemophilus influenzae [29] = test: Antibacterial activity against beta-lactamase nonproducing ampicillin resistant Haemophilus influenzae group IId isolates with acrR mutation by broth microdilution method
Haemophilus influenzae [30] = test: Antibacterial activity against beta-lactamase nonproducing ampicillin resistant Haemophilus influenzae group IIb isolates with acrR aminoacid substitution mutation by broth microdilution method

Compound `C=CC1=C(C(=O)O)N2C(=O)[C@@H](NC(=O)/C(=N\OCC(=O)O)c3csc(N)n3)[C@H]2SC1` [CEFIXIME] has an MIC (Haemophilus influenzae [1]) of 0.06 µg/mL (≈ 0.132 µM), an MIC50 (Haemophilus influenzae [1]) of 0.06 µg/mL (≈ 0.132 µM) and an MIC90 (Haemophilus influenzae [1]) of 0.12 µg/mL (≈ 0.265 µM). The MIC50 (Haemophilus influenzae [2]) was 0.06 µg/mL, the MIC90 (Haemophilus influenzae [2]) was 0.12 µg/mL and the MIC50 (Haemophilus influenzae [3]) was 1 µg/mL (≈ 2.21 µM). For the same compound, the MIC90 (Haemophilus influenzae [3]) was 4 µg/mL (≈ 8.82 µM), the MIC50 (Haemophilus influenzae [4]) was no more than 0.01 µg/mL and the MIC90 (Haemophilus influenzae [4]) was 0.06 µg/mL (≈ 0.132 µM). The MIC50 (Haemophilus influenzae [5]) was 0.06 µg/mL (≈ 0.132 µM), the MIC90 (Haemophilus influenzae [5]) was 0.06 µg/mL (≈ 0.132 µM) and the MIC50 (Haemophilus influenzae [6]) was 0.06 µg/mL (≈ 0.132 µM). It also gave an MIC90 (Haemophilus influenzae [6]) of 0.12 µg/mL (≈ 0.265 µM), an Activity (Haemophilus influenzae [7]) of 100% and an Activity (Haemophilus influenzae [8]) of 0%. The Activity (Haemophilus influenzae [9]) was 0%, the Activity (Haemophilus influenzae [10]) was 99% and the MIC50 (Haemophilus influenzae [11]) was 0.06 µg/mL (≈ 0.132 µM). For the same compound, the MIC90 (Haemophilus influenzae [11]) was 0.12 µg/mL (≈ 0.265 µM), the MIC50 (Haemophilus influenzae [12]) was 0.06 µg/mL (≈ 0.132 µM) and the MIC90 (Haemophilus influenzae [12]) was 0.12 µg/mL (≈ 0.265 µM). For the same compound, the Activity (Haemophilus influenzae [13]) was 100%, the MIC50 (Haemophilus influenzae [14]) was 0.06 µg/mL (≈ 0.132 µM) and the MIC90 (Haemophilus influenzae [14]) was 0.25 µg/mL (≈ 0.551 µM). The MIC50 (Haemophilus influenzae [15]) was 0.06 µg/mL (≈ 0.132 µM), the MIC90 (Haemophilus influenzae [15]) was 0.25 µg/mL (≈ 0.551 µM) and the Activity (Haemophilus influenzae [16]) was 1%. It also gave an Activity (Haemophilus influenzae [17]) of 0%.

`CC1(C)S[C@@H]2[C@H](NC(=O)[C@H](N)c3ccccc3)C(=O)N2[C@H]1C(=O)O` [AMPICILLIN] was tested, and the MIC (Haemophilus influenzae [1]) was 0.5 µg/mL (≈ 1.43 µM), the MIC50 (Haemophilus influenzae [1]) was 0.5 µg/mL (≈ 1.43 µM) and the MIC90 (Haemophilus influenzae [1]) was 2 µg/mL (≈ 5.72 µM). It also gave an MIC50 (Haemophilus influenzae [2]) of no less than 32 µg/mL, an MIC90 (Haemophilus influenzae [2]) of no less than 32 µg/mL and an MIC (Haemophilus influenzae [18]) of 2 µg/mL (≈ 5.72 µM). It also gave an MIC (Haemophilus influenzae [19]) of 1 µg/mL (≈ 2.86 µM), an MIC (Haemophilus influenzae [20]) of 1 µg/mL (≈ 2.86 µM) and an MIC50 (Haemophilus influenzae [3]) of 1 µg/mL (≈ 2.86 µM). The MIC90 (Haemophilus influenzae [3]) was 2 µg/mL (≈ 5.72 µM), the MIC50 (Haemophilus influenzae [4]) was 8 µg/mL (≈ 22.9 µM) and the MIC (Haemophilus influenzae [21]) was 2 µg/mL (≈ 5.72 µM). For the same compound, the MIC (Haemophilus influenzae [5]) was no more than 0.25 µg/mL, the MIC50 (Haemophilus influenzae [5]) was no more than 0.25 µg/mL and the MIC90 (Haemophilus influenzae [5]) was 0.5 µg/mL (≈ 1.43 µM). The MIC (Haemophilus influenzae [22]) was 2 µg/mL (≈ 5.72 µM), the MIC (Haemophilus influenzae [23]) was 0.5 µg/mL (≈ 1.43 µM) and the MIC (Haemophilus influenzae [24]) was 2 µg/mL (≈ 5.72 µM). For the same compound, the MIC50 (Haemophilus influenzae [6]) was 2 µg/mL (≈ 5.72 µM), the MIC90 (Haemophilus influenzae [6]) was 2 µg/mL (≈ 5.72 µM) and the Activity (Haemophilus influenzae [7]) was 98.4%. It also gave an MIC (Haemophilus influenzae [25]) of 0.5 µg/mL (≈ 1.43 µM), an Activity (Haemophilus influenzae [8]) of 100% and an MIC (Haemophilus influenzae [26]) of 1 µg/mL (≈ 2.86 µM). The Activity (Haemophilus influenzae [9]) was 100%, the Activity (Haemophilus influenzae [10]) was 49.2% and the MIC50 (Haemophilus influenzae [11]) was 1 µg/mL (≈ 2.86 µM). It also gave an MIC90 (Haemophilus influenzae [11]) of 2 µg/mL (≈ 5.72 µM), an MIC (Haemophilus influenzae [27]) of 4 µg/mL (≈ 11.4 µM) and an MIC (Haemophilus influenzae [12]) of 0.5 µg/mL (≈ 1.43 µM). It also gave an MIC50 (Haemophilus influenzae [12]) of 0.5 µg/mL (≈ 1.43 µM), an MIC90 (Haemophilus influenzae [12]) of 2 µg/mL (≈ 5.72 µM) and an MIC (Haemophilus influenzae [28]) of 1 µg/mL (≈ 2.86 µM). The MIC (Haemophilus influenzae [29]) was 1 µg/mL (≈ 2.86 µM), the Activity (Haemophilus influenzae [13]) was 0% and the MIC50 (Haemophilus influenzae [14]) was 1 µg/mL (≈ 2.86 µM). It also gave an MIC90 (Haemophilus influenzae [14]) of 2 µg/mL (≈ 5.72 µM), an MIC (Haemophilus influenzae [30]) of 2 µg/mL (≈ 5.72 µM) and an MIC50 (Haemophilus influenzae [15]) of 2 µg/mL (≈ 5.72 µM). It also gave an MIC90 (Haemophilus influenzae [15]) of 4 µg/mL (≈ 11.4 µM), an Activity (Haemophilus influenzae [16]) of 50.8% and an Activity (Haemophilus influenzae [17]) of 1.6%.

For `CO/N=C(\C(=O)N[C@@H]1C(=O)N2C(C(=O)O)=C(COC(C)=O)CS[C@H]12)c1csc(N)n1` [CEFOTAXIME], the MIC50 (Haemophilus influenzae [1]) was 0.03 µg/mL (≈ 0.0659 µM), the MIC90 (Haemophilus influenzae [1]) was 0.12 µg/mL (≈ 0.263 µM) and the MIC50 (Haemophilus influenzae [2]) was 0.03 µg/mL. It also gave an MIC90 (Haemophilus influenzae [2]) of 0.06 µg/mL, an MIC50 (Haemophilus influenzae [3]) of 0.5 µg/mL (≈ 1.1 µM) and an MIC90 (Haemophilus influenzae [3]) of 4 µg/mL (≈ 8.78 µM). It also gave an MIC90 (Haemophilus influenzae [4]) of 0.06 µg/mL (≈ 0.132 µM), an MIC (Haemophilus influenzae [5]) of no more than 0.01 µg/mL and an MIC50 (Haemophilus influenzae [5]) of no more than 0.01 µg/mL. It also gave an MIC90 (Haemophilus influenzae [5]) of 0.06 µg/mL (≈ 0.132 µM), an MIC50 (Haemophilus influenzae [6]) of 0.06 µg/mL (≈ 0.132 µM) and an MIC90 (Haemophilus influenzae [6]) of 0.12 µg/mL (≈ 0.263 µM). For the same compound, the Activity (Haemophilus influenzae [7]) was 100%, the Activity (Haemophilus influenzae [8]) was 0% and the Activity (Haemophilus influenzae [9]) was 0%. It also gave an Activity (Haemophilus influenzae [10]) of 99%, an MIC50 (Haemophilus influenzae [11]) of 0.06 µg/mL (≈ 0.132 µM) and an MIC90 (Haemophilus influenzae [11]) of 0.12 µg/mL (≈ 0.263 µM). It also gave an MIC50 (Haemophilus influenzae [12]) of 0.03 µg/mL (≈ 0.0659 µM), an MIC90 (Haemophilus influenzae [12]) of 0.12 µg/mL (≈ 0.263 µM) and an Activity (Haemophilus influenzae [13]) of 100%. It also gave an MIC50 (Haemophilus influenzae [14]) of 0.06 µg/mL (≈ 0.132 µM), an MIC90 (Haemophilus influenzae [14]) of 0.25 µg/mL (≈ 0.549 µM) and an MIC50 (Haemophilus influenzae [15]) of 0.06 µg/mL (≈ 0.132 µM). It also gave an MIC90 (Haemophilus influenzae [15]) of 0.25 µg/mL (≈ 0.549 µM), an Activity (Haemophilus influenzae [16]) of 1% and an Activity (Haemophilus influenzae [17]) of 0%.
